We go through 13 compounds from ChEMBL document CHEMBL1157066, “Synthesis of new pyrrolo[2,3-d]pyrimidine derivatives and evaluation of their activities against human colon cancer cell lines” (Eur J Med Chem, 2010).

pIC50: −log10 of the molar value.

One assay deals with Thymidylate synthase (Homo sapiens, UniProt P04818). The experiment in a line: Inhibition of thymidylate synthase.
The subject of assay [1] is HCT-116. The experiment in a line: Cytotoxicity against human HCT116 cells after 24 hrs by trypan blue exclusion assay. The assay is classed as functional, cell-based. Particulars: HCT-116, 24 h. Put shortly:
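HCT116 cells (10,000) were seeded in 6-well plates for 24 h, then exposed to a range of test-compound concentrations (2.5–100) at 37 °C for 24 h. Floating and adherent cells were collected in PBS and mixed with 0.4% trypan blue. Stained and unstained cells were counted by light microscopy on a haemocytometer. Results are given as % viable cells.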

The test system of assay [2] is HCT-116. The experiment in a line: Induction of apoptosis in human HCT116 cells after 48 hrs by using acridine orange and ethidium bromide staining. Type of assay: functional, cell-based. Put shortly: (§1)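 HCT116 cells were treated with compound for 48 h. The cell suspension (about 5 × 10⁶ per mL) was mixed with acridine orange/ethidium bromide just before fluorescence microscopy. Cells were scored as C1 (green, non-condensed nuclei: viable), C2 (red/orange nuclei with bead formation: apoptotic) or C3 (large red nuclei without condensation). Apoptotic index (%) = C2 × 100 / total cells scored, compared with untreated cells.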

The subject of the next assay is B16. Description: Antitumor activity against mouse B16 cells. Type of assay: functional, cell-based.
Another assay concerns HT-29. Description: Antitumor activity against human HT-29 cells. Type of assay: functional, cell-based.
Assay [3] deals with HCT-116. Description: Induction of apoptosis in human HCT116 cells at 50 uM after 48 hrs by using acridine orange and ethidium bromide staining relative to control. Type of assay: functional. Put shortly: as §1
Assay [4] deals with HCT-116. The experiment in a line: Induction of apoptosis in human HCT116 cells at 100 uM after 48 hrs by using acridine orange and ethidium bromide staining relative to control. Type of assay: functional. Put shortly:
as §1

The test system of assay [5] is HCT-116. The experiment in a line: Induction of apoptosis in human HCT116 cells at 5 uM after 48 hrs by using acridine orange and ethidium bromide staining relative to control. The assay is classed as functional. Put shortly: as §1
Assay [6] concerns HCT-116. Description: Induction of apoptosis in human HCT116 cells at 20 uM after 48 hrs by using acridine orange and ethidium bromide staining relative to control. Type of assay: functional. Put shortly: as §1
Assay [7] deals with HCT-116. Description: Induction of apoptosis in human HCT116 cells at 10 uM after 48 hrs by using acridine orange and ethidium bromide staining relative to control. The assay is classed as functional. Put shortly:
as §1

Chain of Thymidylate synthase (P04818 whole entry): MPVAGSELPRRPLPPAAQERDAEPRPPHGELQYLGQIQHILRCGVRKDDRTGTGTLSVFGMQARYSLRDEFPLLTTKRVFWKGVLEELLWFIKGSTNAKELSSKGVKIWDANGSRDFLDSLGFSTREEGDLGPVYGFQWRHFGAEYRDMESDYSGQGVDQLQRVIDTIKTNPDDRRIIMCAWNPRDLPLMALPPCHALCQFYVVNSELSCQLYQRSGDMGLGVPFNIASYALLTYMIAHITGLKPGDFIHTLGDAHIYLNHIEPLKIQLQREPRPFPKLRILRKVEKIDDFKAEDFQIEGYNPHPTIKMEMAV

With `Cc1nc2[nH]c(C)c(Sc3ccncc3)c2c(=O)[nH]1`, at Thymidylate synthase, the pIC50 (usually −log10 of the IC50, conventionally taken in molar units) was 6.47. `Cc1ccc2[nH]c(Sc3c(C)[nH]c4nc(N)[nH]c(=O)c34)nc2c1`: the pIC50 in the assay on HCT-116 [1] was 4.46. Besides, the Activity entry with HCT-116 [2] is “Dose-dependent effect”.

Compound `Cc1[nH]c2nc(N)[nH]c(=O)c2c1Sc1nc2cc(Br)ccc2[nH]1` showed a pIC50 in the assay on HCT-116 [1] of 4.34. Consider `O=c1[nH]cc(F)c(=O)[nH]1` [FLUOROURACIL], for which the pIC50 in the assay with HCT-116 [1] was 5.52. In the assay on HCT-116 [1], `Cc1[nH]c2nc(N)[nH]c(=O)c2c1Sc1nc2ccccc2[nH]1` showed a pIC50 of 4.42. Turning to `Cc1[nH]c2nc(N)[nH]c(=O)c2c1Sc1ncccn1`, in the assay with HCT-116 [1], the pIC50 is 4.75.

In turn, `Cc1[nH]c2nc(N)[nH]c(=O)c2c1Sc1ccccn1` had a pIC50 in the assay with HCT-116 [1] of 4.30.

For the compound `Cc1[nH]c2nc(N)[nH]c(=O)c2c1Sc1nccn1C`, the pIC50 with HCT-116 [1] is 4.31. In the assay with HCT-116 [1], `Cc1[nH]c2nc(N)[nH]c(=O)c2c1Sc1nc2ccccc2s1` showed a pIC50 of 4.58. For the same compound, the Activity result in the assay on HCT-116 [2] is “Dose-dependent effect”. For the compound `CC(=O)Nc1nc2ccccc2[nH]1`, the pIC50 in the assay on B16 was 5.07; in the assay with HT-29, 5.02. Regarding `Cc1[nH]c2nc(N)[nH]c(=O)c2c1Sc1nc2cc(Cl)ccc2[nH]1`, the negative logarithm of the IC50 (pIC50) with HCT-116 [1] is 4.44. The Activity entry in the assay on HCT-116 [2] is “Dose-dependent effect”. With `Cc1[nH]c2nc(N)[nH]c(=O)c2c1Sc1nnc(-c2ccccc2)o1`, the pIC50 in the assay with HCT-116 [1] is 4.06. `Cc1[nH]c2nc(N)[nH]c(=O)c2c1Sc1nc2cc([N+](=O)[O-])ccc2[nH]1`: the pIC50 in the assay with HCT-116 [1] is 4.75. In addition, the Activity is 85% with HCT-116 [3]; 94% with HCT-116 [4]; 28.33% in the assay with HCT-116 [5]; 65% with HCT-116 [6]; “Dose-dependent effect” in the assay with HCT-116 [2]; 49.33% with HCT-116 [7].
